# LMPTP inh = blocks human LMPTP phosphatase | P24666 | inhibition, % at 20 µM | recombinant LMPTP-A, OMFP fluorogenic substrate, fluorescence intensity | hit rate 0.22% among 360,000;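 active = compounds that cut the enzyme signal by at least half of the control window in the single-dose screen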;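 also: plate controls were DMSO wells with enzyme plus substrate for no effect and substrate without enzyme for full effect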
# Target sequence (P24666 whole entry, looked up): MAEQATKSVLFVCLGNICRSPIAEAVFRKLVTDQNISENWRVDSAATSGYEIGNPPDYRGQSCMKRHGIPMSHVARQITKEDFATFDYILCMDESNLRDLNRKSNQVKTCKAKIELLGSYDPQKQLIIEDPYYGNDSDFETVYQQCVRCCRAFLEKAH
#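 Test system: LMPTP-A, protein tyrosine phosphatase of low molecular weight; Input: 0.625 nM enzyme; Incubation: 50 min dark incubation at room temperature; Signal: endpoint fluorescence intensity from OMFP dephosphorylation; Read-out basis: % inhibition versus control wells.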
# DNMT1 block = blocks human DNA methyltransferase DNMT1; P26358; DNMT1 molecular beacon, Hinp1I cleavage, fluorescence; inhibition (reported as % activation of signal), % at 10 µM; hit rate 0.83% among 360,000; in the data active = inhibition above about 50%
# STEP block = blocks human striatal-enriched tyrosine phosphatase | P54829 | recombinant STEP, OMFP fluorogenic substrate, fluorescence | inhibition, % at 20 µM | hit rate 0.25% among 360,000 | AID 588621;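 active = inhibition at 20 µM, scaled per plate between control wells, above about 37%, limit read from the data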;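 also: 0% = DMSO with enzyme and substrate and 100% = substrate only without enzyme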
#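 medium = Bis-Tris buffer pH 6.0, 2.5 mM DTT, 0.005% Tween 20 | test system = STEP (striatal-enriched tyrosine phosphatase) enzyme, cell-free | measure = normalized % inhibition | compound dosing = 20 µM, 1% DMSO | also added = 25 µM OMFP | schedule = reaction 20 min, ambient temperature | measured by = fluorescence read at 480 nm ex / 540 nm em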
# SUMO1 PPI mod = modulators of human SUMO1-mediated protein-protein interactions; SUMO1 binding to a labelled peptide, TR-FRET, 1 h; inhibition, % at 20 µM; hit rate 0.33% among 360,000; in the data active = inhibition above about 37%
# Target sequence (P63165 whole entry, looked up): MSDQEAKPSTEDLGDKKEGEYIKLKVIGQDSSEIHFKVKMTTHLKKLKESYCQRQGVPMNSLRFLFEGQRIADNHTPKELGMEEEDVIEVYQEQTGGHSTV
# Scp1 inh = blocks human Scp-1 phosphatase activity; inhibition, % at 20 µM; Recombinant Scp1, phosphopeptide, malachite green phosphate absorbance; Q9GZU7; hit rate 0.88% among 340,000;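 active = inhibition above about 50% at 20 µM, limit read from the data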;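 also: plate controls were DMSO wells with enzyme for no effect and wells lacking enzyme for full effect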
# Target sequence (Q9GZU7 76-261 limits assumed): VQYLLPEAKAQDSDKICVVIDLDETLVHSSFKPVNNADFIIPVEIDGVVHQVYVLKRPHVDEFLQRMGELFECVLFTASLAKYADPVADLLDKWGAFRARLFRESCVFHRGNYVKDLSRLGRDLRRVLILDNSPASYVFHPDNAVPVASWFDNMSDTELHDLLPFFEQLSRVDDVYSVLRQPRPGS
#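 Test system: SCP-1 phosphatase catalytic domain, residues 76-261; measured by: colorimetric phosphate reagent with accelerator and stabiliser, absorbance at 630 nm; timing: enzyme reaction 45 min at room temperature, colour 5 min, stabilisation 30 min; also added: Phosphorylated 17-residue peptide substrate; compound dosing: one concentration, 20 µM, with 1.0% DMSO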
# GRK2 aptamer HTS = human GRK2 inhibition via aptamer displacement. AID 488847. inhibition of aptamer binding, % at 10 µM. hit rate 0.59% among 330,000. bead flow cytometry, FAM-aptamer displacement from GRK2. P25098;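 active = inhibition of aptamer binding above 40%, roughly 3 SD of noise, on plates passing a quality check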;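 also: median bead fluorescence of bound FAM aptamer so fluorescent compounds give negative values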
# GRK2 inh confirm = confirmation of human GRK2 inhibitors displacing RNA aptamer. shares compounds with GRK2 aptamer HTS. bead-bound GRK2, FAM-aptamer displacement, flow cytometry. aptamer displacement, % at 10 µM. hit rate 4% among 2,000;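 active = aptamer displacement above 40%, near three times the noise of non-fluorescent compounds, on plates passing quality checks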;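 also: negative values mostly reflect intrinsic compound fluorescence rather than true enhancement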
# FAM quench CP1 = quenches fluorescent RNA aptamer, GRK2 hit artifact; shares compounds with GRK2 aptamer HTS; Carboxyfluorescein RNA aptamer on beads, flow cytometry quenching; active compounds read low; fluorescence response (% of DMSO), % at 10 µM; 2,000 tested, under 10 active; AID 504580;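 active = compounds that quench the bead-bound fluorescent RNA probe, cutting fluorescence to under half of the solvent control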;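 also: counterscreen run without GRK2 so only probe quenching by compound is measured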
# GRK2 confirm 2 = human GRK2 inhibition confirmation, cherry pick 2 | shares compounds with GRK2 aptamer HTS | bead-bound GRK2, FAM-aptamer displacement, flow cytometry | inhibition of aptamer binding, % at 10 µM | 360 tested, under 10 active;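 active = inhibition of aptamer binding above 40%, about triple the noise seen with nonglowing compounds, on plates passing quality control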;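 also: negative values mostly come from compounds that fluoresce themselves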
# FAM quench CP2 = aptamer fluorescence quenching in GRK2 counter-screen; carboxyfluorescein RNA aptamer beads, flow cytometry quenching; active compounds read low; AID 588494; shares compounds with GRK2 aptamer HTS; fluorescence response vs DMSO, % at 10 µM; 360 tested, under 10 active;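 active = response vs DMSO under 50%, meaning signal dropped by over half, treated as fluorescence quencher; inconclusive = no clear call, values can overlap the other calls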;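 also: labelled aptamer on streptavidin beads without GRK2 as a quench counter-screen; 100% = bead fluorescence of DMSO wells and lower means quenching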
# * marks the source's active call; other numbers are inactive results; ? = inconclusive; . = no result shown. Sampled rows, rich in hits. Any-hit rate of the full collection: about 2.1%.
SMILES,LMPTP inh,DNMT1 block,STEP block,SUMO1 PPI mod,Scp1 inh,GRK2 aptamer HTS,GRK2 inh confirm,FAM quench CP1,others
CCCCN1C(=O)C(=O)NC[C@@H]1Cc1ccc(O)cc1,-1.0,.,.,3.8,.,.,.,.,
c1cc(N2CCOCC2)ccc1-c1ccc2nncn2c1,-1.1,8.3,1.5,-38.3,.,.,.,.,
O=C(CSc1nc2ccccc2n1CCc1ccccc1)N1CCOCC1,-1.5,-3.8,-1.0,4.0,-3.1,7.0,.,.,
COc1ccccc1CN(C)C(=O)C1COc2ccccc2O1 (centres undefined),0.8,-2.8,-0.1,2.0,-7.0,4.0,2.0,99.2,
CC(Sc1nnc(C2CC2)n1-c1ccccc1)C(=O)N1CCCC1 (centres undefined),-1.3,0.9,0.9,-0.8,-0.8,.,.,.,
CCC(=O)c1ccc(OC(=O)C2CCN(C3=NS(=O)(=O)c4ccccc43)CC2)cc1,0.1,7.7,-3.4,-2.2,12.8,2.0,.,.,
Cc1nnc(SCC(=O)NC(=O)Nc2ccc3c(c2)OCCO3)n1N,-3.2,0.5,1.8,0.9,-4.1,46.0*,0.5,99.6,
COc1ccccc1-c1sc2ccccc2c1-c1ccc2c(c1)OCO2,3.5,-8.0,2.3,0.8,-8.6,0.0,.,.,
C=CCc1cccc2cc(C(=O)Nc3ccc(F)cc3)c(=O)oc12,-0.3,9.4,1.1,0.6,-7.6,5.0,.,.,
CC(C)=C1C2CCC1C1C(=O)N(c3ccc4c(c3)OCO4)C(=O)C21 (centres undefined),-0.9,-1.8,-0.9,0.2,-8.2,48.0*,.,.,GRK2 confirm 2=-42.1;FAM quench CP2=101.0
Cn1c(=O)c2c(ncn2CC(=O)N2CCN(S(=O)(=O)c3ccc(F)cc3)CC2)n(C)c1=O,-1.0,1.3,-0.8,-0.5,-3.6,0.0,.,.,
Cc1ccc(CNC(=O)CC(C)S(=O)(=O)c2ccc3c(c2)NC(=O)C(C)S3)cc1 (centres undefined),-0.1,-5.4,-3.2,4.1,-5.3,3.0,.,.,GRK2 confirm 2=0.7;FAM quench CP2=100.0
Cc1ccc2oc(=O)c3cnn(CC(=O)NCCc4ccsc4)c3c2c1,-0.4,-0.4,0.8,-1.9,-6.5,61.0*,4.9,102.5,
O=C(Nc1ccc2c(c1)OCCO2)C(c1cc2ccccc2o1)N1CCN(C/C=C/c2ccccc2)CC1 (centres undefined),5.8,-22.2,2.4,0.2,.,.,.,.,
Cc1cc(NC2CCCCC2)nc2ccccc12,4.1,2.5,-1.7,1.7,4.5,0.0,.,.,
CNc1cc(N2CCN(S(=O)(=O)N(C)C)CC2)ccc1[N+](=O)[O-],1.9,0.8,0.0,-27.7,2.5,73.0*,3.5,94.1,
CCCCCC(=O)OCc1ccc(C2=CC(=O)CC(C)(C)C2=O)cc1,1.5,-76.8,2.8,-30.4,.,.,.,.,
COCCN1C(=O)COc2ccccc2C1C(=O)NC1CCCC1 (centres undefined),0.2,.,.,0.1,.,.,.,.,
COc1ccc(-n2c(N)c(C(=O)NCC3CCCO3)c3nc4ccccc4nc32)c(OC)c1 (centres undefined),1.9,-22.7,2.4,-11.5,-2.7,4.0,.,.,
O=C1NC[C@H](Cc2ccc(O)cc2)N(C[C@@H]2CCCN2C[C@H](Cc2ccccc2)N2C[C@H](Cc3ccc(O)cc3)N(CC3CCCCCC3)C(=O)C2=O)C1=O,13.0,.,.,5.2,.,.,.,.,
O=C1c2cc(CO)cc(O)c2C(=O)c2c(O[C@@H]3OC(CO)[C@@H](O)[C@@H](O)[C@@H]3O)cccc21 (some centres undefined),2.7,2.9,1.2,-33.2,9.5,1.0,.,.,
Cc1cccc(Cn2c(=O)oc3ccc(C)cc32)c1,0.3,-2.2,1.1,4.0,-21.8,68.0*,-2.3,98.4,
COC(=O)[C@]12CCCCC=C1N(Cc1ccccc1)C(=O)[C@H](CC(=O)NCCCCc1ccccc1)C2,3.7,.,.,2.1,.,.,.,.,
Cc1ccc(OCCNC(=O)CCc2ccccc2)cc1C,0.8,4.1,0.6,3.8,-3.3,79.0*,2.3,97.7,
COc1ccccc1NC(=O)CCS(=O)(=O)c1ccccc1,1.2,-3.8,3.5,2.9,-6.4,0.0,.,.,GRK2 confirm 2=-9.4;FAM quench CP2=102.0
SMILES,LMPTP inh,DNMT1 block,STEP block,SUMO1 PPI mod,Scp1 inh,GRK2 aptamer HTS,GRK2 inh confirm,FAM quench CP1,others
COCCCn1c(=NC(=O)c2ccccc2)c(C#N)cc2c(=O)n3cccc(C)c3nc21,3.3,37.6,2.0,-8.6,-3.3,15.0,.,.,
O/N=C1\CCC\C1=C/c1ccco1,-1.0,24.1,0.3,-1.1,1.8,0.0,.,.,
CCCN1CCC(C(=O)NC(c2ccc(Cl)cc2)c2ccsc2)CC1 (centres undefined),-3.2,5.4,-1.7,0.9,.,.,.,.,
O=C(NC1CCCCC1)N1CCN(Cc2nc3ccccc3c(=O)[nH]2)CC1,-1.5,0.9,-1.9,2.3,-5.9,0.0,.,.,GRK2 confirm 2=-5.5;FAM quench CP2=100.0
CCNc1nc(NCC)n2c(SCC(=O)Nc3cccc(F)c3)nnc2n1,0.9,13.6,4.3,10.0,36.2,13.0,.,.,
CCOCCCN(C(=O)CNC(=O)c1ccco1)C(C(=O)NC1CCCC1)c1ccccc1C (centres undefined),-0.1,2.5,-2.8,1.1,-2.2,56.0*,0.9,104.5,
Cc1ccc2cc(C)c3nnc(SCc4ccc(C(=O)O)cc4)n3c2c1C,-1.1,1.2,-0.9,-11.3,16.4,0.0,.,.,
O=C(NCCOc1nc(N2CCOCC2)nc(N2CCOCC2)n1)Nc1ccccc1,0.0,2.7,-4.2,0.3,5.5,46.0*,0.4,97.5,
Cn1c2c(c(=O)n(C)c1=O)CN(Cc1ccccc1)CN2,-0.4,-1.1,3.7,1.5,.,.,.,.,
Cc1ccc(S(=O)(=O)N(C)C[C@@H]2OCc3cnnn3CCCC(=O)N([C@H](C)CO)C[C@@H]2C)cc1,-1.4,10.2,-1.6,6.3,.,.,.,.,
CC1CC(C)CN(C(CCc2ccccc2)C(=O)NC2CCCCC2)C1 (centres undefined),-1.1,-1.3,-0.5,-2.2,.,.,.,.,
Cc1c(N)c(C(C)(C)C)cc(C(C)(C)C)c1[N+](=O)[O-],2.2,9.8,-2.8,2.6,-5.1,2.0,.,.,

# From PubChem
